TLR4 MyD88 comp: TLR4-MyD88 interaction inhibition in cells; O00206+Q99836; HeLa CL3-4 TLR4/MyD88 BLA complementation, FRET ratio; inhibition, % at 8.4 µM; 200,000 tested, 0.18% active; AID 861; in the data active = inhibition above about 25%;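 note: 0% = vehicle and 100% = reference inhibitor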
NOD2 RIPK2 PPI: NOD2-RIPK2 protein interaction inhibition | O43353 | CHO BLA complementation NOD2-RIPK2, CCF4 ratio | inhibition, % at 4.98 µM | 360,000 tested, 0.38% active; in the data active = inhibition above about 21%;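 note: 0% = vehicle only and 100% = reference blocker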
UPR CHOP act: apoptotic UPR (CHOP) activation | 330,000 tested, 0.34% active | activation, % at 10 µM | CHO-CHOP luciferase reporter, luminescence; percent of tunicamycin response over DMSO baseline;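 active = at 10 µM dose, activation of 40% or more, normalized to positive control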;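 note: 100% = tunicamycin at 10 µg/mL and 0% = DMSO alone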
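System: CHO-CHOP luciferase reporter cell line | Buffer or medium: F12 medium containing 10% fetal bovine serum | Doses: One dose, 10 µM in 0.5% DMSO | Times: 6 h compound exposure at 37 °C after overnight seeding | Signal: Luciferase luminescence | Read-out: % activation vs tunicamycin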
TLR9-MyD88 inh: TLR9-MyD88 interaction inhibition; Q9NR96+Q99836; CHO BLA complementation TLR9-MyD88, CCF4 FRET ratio; inhibition, % at 4.98 µM; 340,000 tested, 0.21% active;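 active = inhibition above the mean over all tested compounds plus 3 SD, cut at about 21% in these data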;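 note: 0% = DMSO only wells and 100% = clavulanate BLA inhibitor control wells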
Target sequence (Q99836 whole entry, looked up): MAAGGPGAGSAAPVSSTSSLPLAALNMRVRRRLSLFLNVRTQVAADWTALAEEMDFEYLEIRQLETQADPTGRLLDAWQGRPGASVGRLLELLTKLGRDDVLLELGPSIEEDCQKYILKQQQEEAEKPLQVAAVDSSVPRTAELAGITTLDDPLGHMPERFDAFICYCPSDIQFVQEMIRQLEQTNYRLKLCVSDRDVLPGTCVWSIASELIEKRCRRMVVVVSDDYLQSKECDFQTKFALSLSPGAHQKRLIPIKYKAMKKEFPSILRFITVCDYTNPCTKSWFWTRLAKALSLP
Target sequence (Q9NR96 whole entry, looked up): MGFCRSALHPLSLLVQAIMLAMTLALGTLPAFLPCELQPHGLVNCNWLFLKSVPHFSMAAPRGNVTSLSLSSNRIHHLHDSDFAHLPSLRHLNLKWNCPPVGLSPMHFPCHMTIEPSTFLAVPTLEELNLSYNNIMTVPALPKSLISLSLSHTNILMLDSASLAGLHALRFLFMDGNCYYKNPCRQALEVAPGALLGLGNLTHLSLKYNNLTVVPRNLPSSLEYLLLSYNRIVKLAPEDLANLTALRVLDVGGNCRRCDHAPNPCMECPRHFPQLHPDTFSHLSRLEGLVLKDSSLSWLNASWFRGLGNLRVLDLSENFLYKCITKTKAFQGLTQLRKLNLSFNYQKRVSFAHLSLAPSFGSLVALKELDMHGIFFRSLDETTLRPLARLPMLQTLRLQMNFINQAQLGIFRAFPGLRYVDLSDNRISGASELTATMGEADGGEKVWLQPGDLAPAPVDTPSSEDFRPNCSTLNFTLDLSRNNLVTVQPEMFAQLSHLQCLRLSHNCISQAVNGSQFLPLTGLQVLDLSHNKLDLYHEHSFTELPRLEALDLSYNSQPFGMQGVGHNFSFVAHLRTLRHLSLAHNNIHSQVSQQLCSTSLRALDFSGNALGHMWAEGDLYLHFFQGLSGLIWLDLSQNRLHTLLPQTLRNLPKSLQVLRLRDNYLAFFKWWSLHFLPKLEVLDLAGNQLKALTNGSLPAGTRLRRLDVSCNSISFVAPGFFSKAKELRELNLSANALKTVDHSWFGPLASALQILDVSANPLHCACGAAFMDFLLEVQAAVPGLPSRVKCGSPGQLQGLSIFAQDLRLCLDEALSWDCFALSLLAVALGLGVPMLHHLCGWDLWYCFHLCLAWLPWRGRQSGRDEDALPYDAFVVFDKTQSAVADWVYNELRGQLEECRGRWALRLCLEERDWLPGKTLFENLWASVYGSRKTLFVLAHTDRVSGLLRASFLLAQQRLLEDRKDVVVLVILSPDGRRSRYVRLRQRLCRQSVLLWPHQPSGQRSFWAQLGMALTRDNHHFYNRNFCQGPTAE
XBP1 UPR activ: adaptive UPR (XBP1) activation; CHO-XBP1 luciferase reporter, IRE1-XBP1 UPR activation, luminescence; percent of tunicamycin response, DMSO as zero; activation, % at 20 µM; 330,000 tested, 0.33% active; AID 463104;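 active = versus positive control, 20 µM dose yields 30% or more activation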;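 note: 100% = tunicamycin at 10 µg/mL and 0% = DMSO only wells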
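Test system: CHO-XBP1 luciferase reporter cells | Buffer or medium: Serum-containing F12 medium, 10% FBS | Schedule: 6 h compound exposure at 37 °C, 5% CO2 | Detection: Steady-Glo luciferase glow luminescence, 10 min after reagent addition | Read-out basis: Activation, % of tunicamycin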
CHOP inh: blocks CHOP induction under ER stress; 220,000 tested, 3.8% active; CHO-K1 CHOP-promoter luciferase, tunicamycin-induced, 15-18 h; inhibition, % at 10 µM;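 active = compounds that reduced the stress-induced luciferase reporter signal by more than about 70% of percent inhibition, limit read from the data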;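 note: 0% = tunicamycin plus vehicle and 100% = wells without tunicamycin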
* marks the source's active call; other numbers are inactive results; x = no result given; ! = repeats disagree. The full list was thinned out, with hits kept by preference.

SMILES	TLR4 MyD88 comp	NOD2 RIPK2 PPI	UPR CHOP act	TLR9-MyD88 inh	XBP1 UPR activ	CHOP inh
COc1ccc(-c2noc(CN(C(=O)c3c(-c4ccccc4Cl)noc3C)C(C)C)n2)cc1	-14	8	-4	-8	-4	72*
CCn1ncc(Br)c1C(=O)Nc1ccc(OC(F)(F)F)cc1	x	4	0	2	-1	x
CC1CCCC(CC(N)=O)CC1 (stereo not given)	x	-16	x	9	x	x
Cc1cccc(CN2C(=O)N/C(=C/c3ccc(C)s3)C2=O)c1	3	9	0	7	3	90*
CC(Oc1ccc(Cl)cc1)C(=O)Nc1ccccc1C(=O)N1CCOCC1 (stereo not given)	x	-12	1	-3	0	x
CCCCCCCCCCCCCCCCCC(=O)OC(CC(=O)O)C[N+](C)(C)C (stereo not given)	x	x	x	x	x	-8
Cc1sc2ncnc(N=Nc3c(O)[nH]c4ccccc34)c2c1C	-11	-5	14	-4	8	-5
CCN=C1SC(CC(=O)Nc2ccc(C(F)(F)F)cc2)C(=O)N1CC (stereo not given)	4	-4	-1	3	-2	82*
CCOC(=O)c1c(-c2cccs2)csc1NC(=O)CN1CCOCC1	1	9	-1	6	2	72*
Cc1cc(Cl)ccc1C(O)c1ncc(-c2cccc3ccccc23)[nH]1 (stereo not given)	x	-11	x	x	x	x
CCOC(=O)C1=C(C)NC(C)=C(C(=O)OCC)C1/C=C/c1ccccc1OC	15	-10	6	3	0	63
Clc1ccc(/C=N/NC(=Nc2ccccc2)c2ccccn2)c(Cl)c1	3	-1	-2	4	0	81*
Cc1nc(N2CCOCC2)nc(OC(C)C)c1[N+](=O)[O-]	11	-10	-1	-2	1	84*
C/C(=N\NC(=O)Cc1c[nH]c2ccccc12)c1ccc2ccccc2c1	-12	0	0	-5	-2	81*
COc1ccc2cc(C(=O)NCc3ccco3)c(=Nc3ccc(C(=O)O)cc3)oc2c1	15	4	-2	3	0	3
CCOC(=O)c1c(C)n(C)c2cc(-c3ccc(C)cc3)c(O)cc12	-2	-8	0	3	0	81*
O=C1c2ccccc2S(=O)(=O)c2cc(N3CCC4(CC3)OCCO4)ccc21	x	x	8	x	8	x
O=C1/C(=C/c2ccccc2)CCCc2ccccc21	1	-3	3	9	2	89*
CC(=O)c1sc(NC(=O)c2ccc(F)cc2)nc1-c1ccccc1	3	3	6	-1	5	75*
O=c1c(O)c(-c2ccc3c(c2)OCO3)oc2ccccc12	11	11	5	-3	9	74*
O=C(O)CSc1cc(C(=O)c2ccccc2O)cn2c(=O)c3c4c(sc3nc12)CCCC4	x	-15	x	1	x	89*
CC(=O)Nc1cccc(/C(C)=N/NS(=O)(=O)c2ccc(C)cc2)c1	-7	-2	0	-2	2	-6
CCc1ccc(Nc2nc(N)nc(CSc3nnnn3-c3ccccc3)n2)cc1	2	5	1	7	-1	88*
CCCCCn1c(CCC(=O)Oc2ccccc2OC)nc2c1c(=O)[nH]c(=O)n2CCCC	10	-3	2	15	-3	71*
CCn1cc(C(=O)O)c(=O)c2cc3c(cc21)OCO3	-4	x	1	x	-5	-7
SMILES	TLR4 MyD88 comp	NOD2 RIPK2 PPI	UPR CHOP act	TLR9-MyD88 inh	XBP1 UPR activ	CHOP inh
Cc1ccc(Nc2nc(-c3ccc(S(=O)(=O)N4CCOCC4)cc3)cs2)cc1Cl	-9	0	13	10	10	88*
Cc1ccc(-c2nn(-c3ccccc3)cc2/C=N/n2c(-c3ccncc3)n[nH]c2=S)cc1	x	-6	6	x	3	89*
COc1cccc(Nc2ncccc2C(=O)Nc2ccccc2)c1	9	6	-1	-5	-2	85*
Cc1cc(C)nc(-n2nc(C)c(Br)c2Nc2ccc(Br)cc2)n1	-1	-2	0	-4	0	77*
COc1ccc(C(=O)/C=C/C(=O)N(Cc2ccccc2)C(C(=O)NC2CCCCC2)c2ccncc2)c(O)c1 (stereo not given)	-6	8	0	-1	-2	9
CCCC(=O)Nc1ccc(-c2nc3cc(C)c(C)cc3o2)cc1	-5	-14	3	-13	0	95*
CC(C)(C)c1ccc(OCC(=O)NCc2ccco2)c(Br)c1	11	13	2	9	5	81*
CC1=C(C(=O)N(C(C)C)C(C)C)CC(CC(=O)NCCCCc2ccccc2)C(=O)N1Cc1ccc(F)cc1 (stereo not given)	x	-2	x	x	x	x
O=C(NCc1cc(C(F)(F)F)ccc1Cl)c1cccc2c1C(=O)c1ccc(N3CCCCC3)cc1S2(=O)=O	x	-3	3	2	-1	x
O=C(C1CCCCC1)N1C[C@@H](O)[C@H](n2cc(C3CC3)nn2)C[C@@H]1c1ccc(Cl)cc1	x	-2	x	4	x	x
CC(=O)c1cccc(-c2ccnc3c2CC(C(=O)NCc2cccs2)O3)c1 (stereo not given)	x	8	x	x	x	x
Cc1nc(C(F)(F)F)ccc1C(=O)N1CCC1(C)C(=O)NS(=O)(=O)c1ccc2c(c1)CCO2 (stereo not given)	x	5	x	x	x	x
O=C(/C=C/Nc1ccccc1Br)c1ccccn1	1	2	-11	-6	-14	88*
CCOc1ccc(Cl)cc1-c1cc(C(=O)Nc2ccc(Br)cc2)[nH]n1	x	-6	x	x	x	x
CCOc1ccc(N=Nc2ccc(O)c3ncccc23)cc1	x	-2	15	0	3	x
COc1ccc(Cc2c(-c3ccc(F)cc3)nc3ccc(Cl)cn23)c(C)c1	x	10	x	x	x	x
Cc1ccccc1Nc1nc(N)nc(-c2oc3ccccc3c2C)n1	x	-4	7	x	-3	26
CSC1=NC(=O)/C(=C\c2cccc3ccccc23)S1	-8	-6	1	1	1	103*
COc1ccccc1Cc1c(-c2ccc(C#N)cc2)nc2ccc(Br)cn12	x	-6	x	x	x	x
CC1(C(=O)NS(=O)(=O)c2ccccc2Cl)CCN1C(=O)c1ccco1 (stereo not given)	x	-2	x	x	x	x
CCCCc1nn(-c2cc(Cl)ccc2OC)c2c1C(=O)CC(C)(C)C2	-4	11	4	-3	-2	81*
CCS(=O)(=O)N1CCC(C(=O)Nc2cccc(C(C)=O)c2)CC1	-13	-1	2	-3	0	73*
Cc1[nH]n(-c2ccccc2)c(=O)c1/C=N/NC(=O)C(C)C	-5	-7	38	-1	8	76*
